Assay results from ChEMBL document CHEMBL1131062, “Synthesis and pharmacological characterization of O-alkynyloximes of tropinone and N-methylpiperidinone as muscarinic agonists” (J Med Chem, 1998).
Several values for one entry are separate records, joined by “and”; a condition that tells them apart may be missing. Identical values can stand only once.

Tests used:
Rattus norvegicus = organism: Rattus norvegicus; assay: Concentration required to relax phenylephrine-precontracted aortic rings by 50% in endothelium intact rat aorta; type: functional; settings: read-out: ED50 (the source's name)
Method in brief: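 Endothelium-intact rat aortic rings equilibrated 60 min at 37 °C under 95% O2/5% CO2. Endothelium confirmed by relaxation to 10^-6 M ACh. After washout, rings precontracted with 10^-7 M phenylephrine. Test compound added cumulatively (10^-6–10^-4 M) at 2-min intervals. Each ring used once. ED50 taken from percent phenylephrine response versus concentration.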

Oryctolagus cuniculus = organism: Oryctolagus cuniculus; assay: Concentration required to relax phenylephrine-precontracted aortic rings by 50% in endothelium denuded rabbit aorta; settings: read-out: ED50 (the source's name)
[1] = biological target: T1, Muscarinic acetylcholine receptor M3 (Rattus norvegicus, UniProt P08483); assay: Binding affinity to Muscarinic acetylcholine receptor M3 by measuring its ability to displace [3H]N-methylscopolamine binding in rat submandibulary gland
Method in brief: (§1)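 Rat submandibulary gland membranes prepared in Na+/Mg2+ HEPES buffer pH 7.4. Incubated 45 min at 30 °C with 0.3 nM [3H]-N-methylscopolamine and test compound (10 nM–10 mM). Nonspecific binding defined with 1 μM (±)-QNB. Pellet obtained by centrifugation and counted by scintillation. Triplicate determinations. Ki derived from IC50 by Cheng–Prusoff.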

[2] = biological target: T2, Muscarinic acetylcholine receptor M2 (Rattus norvegicus, UniProt P10980); assay: Binding affinity to Muscarinic acetylcholine receptor M2 by measuring its ability to displace [3H]N-methylscopolamine binding in rat heart
T2 sequence (P10980 whole entry): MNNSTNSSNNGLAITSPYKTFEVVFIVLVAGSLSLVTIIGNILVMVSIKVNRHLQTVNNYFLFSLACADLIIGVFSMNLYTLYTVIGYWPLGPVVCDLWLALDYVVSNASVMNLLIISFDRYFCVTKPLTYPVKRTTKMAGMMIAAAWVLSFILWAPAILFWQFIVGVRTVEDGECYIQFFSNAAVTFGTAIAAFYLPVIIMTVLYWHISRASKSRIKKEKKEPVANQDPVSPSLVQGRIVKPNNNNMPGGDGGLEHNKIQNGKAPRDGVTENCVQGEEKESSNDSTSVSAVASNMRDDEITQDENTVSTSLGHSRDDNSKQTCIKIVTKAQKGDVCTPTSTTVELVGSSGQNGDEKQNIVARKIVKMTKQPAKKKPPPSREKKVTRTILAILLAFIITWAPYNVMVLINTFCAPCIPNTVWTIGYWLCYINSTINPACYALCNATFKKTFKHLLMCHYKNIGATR
Method in brief: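 Rat heart ventricle membranes, homogenized in sucrose/TRIS and washed in Na+/Mg2+ HEPES buffer pH 7.4. Nonspecific binding defined with 1 μM (±)-QNB. Bound ligand separated by centrifugation and counted by scintillation. Triplicate determinations. Ki derived from IC50 by Cheng–Prusoff.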

[3] = Inhibitory selectivity for Muscarinic receptors M3 and M1
Method in brief: (§2)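 Ratios of Ki values from rat tissue displacement binding. M1 used cerebral cortex with 0.5 nM [3H]pirenzepine. M2 used heart ventricle and M3 used submandibulary gland, both with 0.3 nM [3H]-N-methylscopolamine. All incubations ran 45 min at 30 °C with test compound at 10 nM–10 mM. Ki obtained by Cheng–Prusoff. Three independent experiments.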

[4] = biological target: Muscarinic receptor M1 and M2 (Rattus norvegicus) (UniProt P08482+P10980); assay: Inhibitory selectivity for Muscarinic receptors M2 and M1; type: protein assay; method in brief: as §2
[5] = biological target: Muscarinic receptor M2 and M3 (Rattus norvegicus) (UniProt P08483+P10980); assay: Inhibitory selectivity for Muscarinic receptors M3 and M2; type: protein assay; method in brief: as §2
[6] = biological target: T1, Muscarinic acetylcholine receptor M3; assay: The compound was evaluated for its ability to inhibit [3H]NMS binding to Muscarinic acetylcholine receptor in submandibular salivary gland; type: tissue-based; method in brief: as §1

Muscarinic receptor M1 and M2 (Rattus norvegicus), sequence (P08482 whole entry, looked up, one chain of several): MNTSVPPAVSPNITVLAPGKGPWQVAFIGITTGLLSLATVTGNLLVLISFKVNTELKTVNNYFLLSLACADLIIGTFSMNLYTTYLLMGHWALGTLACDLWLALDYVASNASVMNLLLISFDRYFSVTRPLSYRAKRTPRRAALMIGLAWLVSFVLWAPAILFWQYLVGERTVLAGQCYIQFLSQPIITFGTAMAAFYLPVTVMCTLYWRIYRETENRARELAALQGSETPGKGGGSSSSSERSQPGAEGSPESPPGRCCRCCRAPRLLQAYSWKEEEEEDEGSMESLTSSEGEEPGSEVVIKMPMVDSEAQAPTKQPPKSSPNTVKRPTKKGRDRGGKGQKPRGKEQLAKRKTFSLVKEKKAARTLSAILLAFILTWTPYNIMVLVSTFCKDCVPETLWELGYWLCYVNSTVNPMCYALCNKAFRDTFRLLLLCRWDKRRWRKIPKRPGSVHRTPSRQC
T1 sequence (P08483 whole entry): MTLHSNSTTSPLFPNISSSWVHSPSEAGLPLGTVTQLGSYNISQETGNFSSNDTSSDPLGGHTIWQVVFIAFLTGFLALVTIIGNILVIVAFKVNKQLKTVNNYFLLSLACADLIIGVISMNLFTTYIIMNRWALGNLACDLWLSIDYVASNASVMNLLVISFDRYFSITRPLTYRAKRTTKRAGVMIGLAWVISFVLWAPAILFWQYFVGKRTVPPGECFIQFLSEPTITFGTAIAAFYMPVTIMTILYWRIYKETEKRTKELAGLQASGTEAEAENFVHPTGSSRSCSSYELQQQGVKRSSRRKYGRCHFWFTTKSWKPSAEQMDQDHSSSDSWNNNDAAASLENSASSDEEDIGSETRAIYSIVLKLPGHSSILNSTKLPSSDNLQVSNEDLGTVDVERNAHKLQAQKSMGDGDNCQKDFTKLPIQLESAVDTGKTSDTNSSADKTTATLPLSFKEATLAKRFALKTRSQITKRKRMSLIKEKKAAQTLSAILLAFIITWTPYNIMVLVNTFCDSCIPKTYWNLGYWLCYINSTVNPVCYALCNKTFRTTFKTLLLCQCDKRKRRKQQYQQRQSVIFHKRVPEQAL
Muscarinic receptor M2 and M3 (Rattus norvegicus), sequence (P08483 whole entry, looked up, one chain of several): as the sequence (P08483 whole entry) above

SMILES	EC50 (Rattus norvegicus) [µM]	EC50 (Oryctolagus cuniculus) [µM]	Ki [1] [µM]	Ki [2]	Selectivity ratio [3]	Selectivity ratio [4]	Selectivity ratio [5]	Ki [6] [µM]
COC(=O)C1=CCCN(C)C1 [ARECOLINE]	1.6							
C#CCCON=C1CCN(C)CC1	7.4	28	39.8	10 µM	25	6.2	3.7	
CCC#CCON=C1CC2CCC(C1)N2C	1.3	3.5	3.16	12.6 µM	0.56	2.4	0.23	79.4
C[N+](C)(C)CC#CCOC(=O)Nc1cccc(Cl)c1	9.6	0.35		6.31 µM	0.46	1.4	0.33	
C#CC(CC)ON=C1CCN(C)CC1 (stereo not drawn)	7.6	18	10	10 µM	1.5	1.8	0.85	
C#CC(CC)ON=C1CC2CCC(C1)N2C (stereo not drawn)	5.5	41	6.31	6.31 µM	22	20	1.1	
CN1CCC(=NO)CC1	43	78	3160	398 µM	7.6	0.9	8.5	
C#CCON=C1CC2CCC(C1)N2C	3.5	7.1		6.31 µM and 25.1 µM	4.6	4.2	1.1	
C#CCC(C)ON=C1CCN(C)CC1 (stereo not drawn)	5	25	50.1	10 µM	15	2.9	5.4	
CON=C1CC2CCC(C1)N2C	11	11	100	126 µM	0.1	0.14	0.74	
CC#CCCON=C1CCN(C)CC1	6.3		39.8	15.8 µM	2	7.5	0.27	
CC#CCCON=C1CC2CCC(C1)N2C	7.8	9.8	2.51	3.16 µM	3	4.5	0.66	
CON=C1CCN(C)CC1	13	260	25.1	39.8 µM	0.51	0.74	0.71	
